Source: ChEMBL document CHEMBL5058577, “EUbOPEN Chemogenomics Library 2 (Multiplex)” (2022)

Tested on: HEK-293T
Assay: Multiplex assay against HEK293T
Format: toxicity, cell-based
Conditions: human
How it was run: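 Four dyes were applied at seeding to live cells: Hoechst33342, BioTracker Green Microtubule Cytoskeleton Dye, MitoTracker Red and Annexin V Alexa Fluor 680. Imaging after compound addition used a CQ1 microscope at 37°C and 5% CO2. CellPathfinder machine-learning gating then sorted cells into Hoechst high-intensity objects or normal cells, normal cells into healthy, pyknosed or fragmented nuclei, and pyknosed cells into mitotic or apoptotic, with tubulin, mitochondrial-mass and membrane-permeability phenotypes given as per cents of healthy-nucleus cells.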

[1] = 12 h, 1 µM, compound concentration 1 uM, replicate 1
[2] = 12 h, 1 µM, compound concentration 1 uM, replicate 2
[3] = 12 h, 10 µM, compound concentration 10 uM, replicate 1
[4] = 12 h, 10 µM, compound concentration 10 uM, replicate 2
[5] = 24 h, 1 µM, compound concentration 1 uM, replicate 1
[6] = 24 h, 1 µM, compound concentration 1 uM, replicate 2
[7] = 24 h, 10 µM, compound concentration 10 uM, replicate 1
[8] = 24 h, 10 µM, compound concentration 10 uM, replicate 2
[9] = 48 h, 1 µM, compound concentration 1 uM, replicate 1
[10] = 48 h, 1 µM, compound concentration 1 uM, replicate 2
[11] = 48 h, 10 µM, compound concentration 10 uM, replicate 1
[12] = 48 h, 10 µM, compound concentration 10 uM, replicate 2

CN(C)CCCc1cc(C(=O)Nc2ccc(-c3ccncc3)cc2)ccc1O.Cl.Cl
Population Apoptotic (%) [1]: 27%
Population Fragmented Nuclei (%) [1]: 5%
Population Healthy Nuclei (%) [1]: 79%
Population Hoechst High Intensity Objects (%) [1]: 9%
Population Membrane Permeable-Phenotype (%) [1]: 0%
Population Mitochondria Different-Phenotype (%) [1]: 48%
Population Mitotic Cells (%) [1]: 72%
Population Normal (%) [1]: 90%
Population Pyknosed Nuclei (%) [1]: 14%
Population Tubulin-Different-Phenotype (%) [1]: 37%
Total Cell Count [1]: 358
Population Apoptotic (%) [2]: 37%
Population Healthy Nuclei (%) [2]: 82%
Population Hoechst High Intensity Objects (%) [2]: 8%
Population Mitochondria Different-Phenotype (%) [2]: 58%
Population Mitotic Cells (%) [2]: 62%
Population Normal (%) [2]: 91%
Population Pyknosed Nuclei (%) [2]: 11%
Population Tubulin-Different-Phenotype (%) [2]: 14%
Total Cell Count [2]: 367
Population Apoptotic (%) [3]: 31%
Population Fragmented Nuclei (%) [3]: 10%
Population Healthy Nuclei (%) [3]: 81%
Population Hoechst High Intensity Objects (%) [3]: 6%
Population Membrane Permeable-Phenotype (%) [3]: 0%
Population Mitochondria Different-Phenotype (%) [3]: 49%
Population Mitotic Cells (%) [3]: 68%
Population Normal (%) [3]: 93%
Population Pyknosed Nuclei (%) [3]: 7%
Population Tubulin-Different-Phenotype (%) [3]: 33%
Total Cell Count [3]: 460
Population Apoptotic (%) [4]: 60%
Population Fragmented Nuclei (%) [4]: 11%
Population Healthy Nuclei (%) [4]: 77%
Population Hoechst High Intensity Objects (%) [4]: 9%
Population Membrane Permeable-Phenotype (%) [4]: 2%
Population Mitochondria Different-Phenotype (%) [4]: 63%
Population Mitotic Cells (%) [4]: 39%
Population Normal (%) [4]: 90%
Population Pyknosed Nuclei (%) [4]: 11%
Total Cell Count [4]: 391
Population Apoptotic (%) [5]: 25%
Population Fragmented Nuclei (%) [5]: 11%
Population Healthy Nuclei (%) [5]: 78%
Population Hoechst High Intensity Objects (%) [5]: 5%
Population Membrane Permeable-Phenotype (%) [5]: 1%
Population Mitochondria Different-Phenotype (%) [5]: 26%
Population Mitotic Cells (%) [5]: 74%
Population Normal (%) [5]: 94%
Population Pyknosed Nuclei (%) [5]: 10%
Population Tubulin-Different-Phenotype (%) [5]: 21%
Total Cell Count [5]: 542
Population Fragmented Nuclei (%) [6]: 9%
Population Healthy Nuclei (%) [6]: 83%
Population Membrane Permeable-Phenotype (%) [6]: 0%
Population Mitochondria Different-Phenotype (%) [6]: 32%
Population Mitotic Cells (%) [6]: 75%
Population Pyknosed Nuclei (%) [6]: 6%
Population Tubulin-Different-Phenotype (%) [6]: 9%
Total Cell Count [6]: 486
Population Apoptotic (%) [7]: 32%
Population Fragmented Nuclei (%) [7]: 12%
Population Healthy Nuclei (%) [7]: 77%
Population Hoechst High Intensity Objects (%) [7]: 5%
Population Membrane Permeable-Phenotype (%) [7]: 0%
Population Mitochondria Different-Phenotype (%) [7]: 38%
Population Mitotic Cells (%) [7]: 67%
Population Normal (%) [7]: 94%
Population Pyknosed Nuclei (%) [7]: 9%
Population Tubulin-Different-Phenotype (%) [7]: 23%
Total Cell Count [7]: 588
Population Apoptotic (%) [8]: 47%
Population Fragmented Nuclei (%) [8]: 15%
Population Healthy Nuclei (%) [8]: 74%
Population Hoechst High Intensity Objects (%) [8]: 15%
Population Mitochondria Different-Phenotype (%) [8]: 48%
Population Mitotic Cells (%) [8]: 52%
Population Normal (%) [8]: 84%
Population Tubulin-Different-Phenotype (%) [8]: 19%
Total Cell Count [8]: 505
Population Apoptotic (%) [9]: 23%
Population Fragmented Nuclei (%) [9]: 11%
Population Healthy Nuclei (%) [9]: 81%
Population Hoechst High Intensity Objects (%) [9]: 2%
Population Membrane Permeable-Phenotype (%) [9]: 2%
Population Mitochondria Different-Phenotype (%) [9]: 19%
Population Mitotic Cells (%) [9]: 76%
Population Normal (%) [9]: 97%
Population Pyknosed Nuclei (%) [9]: 6%
Population Tubulin-Different-Phenotype (%) [9]: 14%
Total Cell Count [9]: 814
Population Apoptotic (%) [10]: 21%
Population Fragmented Nuclei (%) [10]: 16%
Population Healthy Nuclei (%) [10]: 75%
Population Hoechst High Intensity Objects (%) [10]: 5%
Population Membrane Permeable-Phenotype (%) [10]: 1%
Population Mitochondria Different-Phenotype (%) [10]: 24%
Population Mitotic Cells (%) [10]: 78%
Population Normal (%) [10]: 94%
Population Pyknosed Nuclei (%) [10]: 8%
Population Tubulin-Different-Phenotype (%) [10]: 13%
Total Cell Count [10]: 596
Population Apoptotic (%) [11]: 29%
Population Fragmented Nuclei (%) [11]: 17%
Population Healthy Nuclei (%) [11]: 75%
Population Hoechst High Intensity Objects (%) [11]: 5%
Population Membrane Permeable-Phenotype (%) [11]: 1%
Population Mitochondria Different-Phenotype (%) [11]: 21%
Population Mitotic Cells (%) [11]: 70%
Population Normal (%) [11]: 94%
Population Pyknosed Nuclei (%) [11]: 6%
Population Tubulin-Different-Phenotype (%) [11]: 13%
Total Cell Count [11]: 883
Population Apoptotic (%) [12]: 58%
Population Fragmented Nuclei (%) [12]: 15%
Population Healthy Nuclei (%) [12]: 76%
Population Hoechst High Intensity Objects (%) [12]: 11%
Population Membrane Permeable-Phenotype (%) [12]: 0%
Population Mitochondria Different-Phenotype (%) [12]: 35%
Population Mitotic Cells (%) [12]: 41%
Population Normal (%) [12]: 88%
Population Pyknosed Nuclei (%) [12]: 7%
Population Tubulin-Different-Phenotype (%) [12]: 20%
Total Cell Count [12]: 641
